# Measurements as given in ChEMBL document CHEMBL1795280, “Design, synthesis and activity of a potent, selective series of N-aryl pyridinone inhibitors of p38 kinase” (Bioorg Med Chem Lett, 2011).
# System: Rattus norvegicus
# Assay: Antiinflammatory activity in Lewis rat assessed as inhibition of LPS-induced TNFalpha production at 5 mg/kg, po administered 4 hrs before LPS challenge by ELISA
# Assay type: functional
# Conditions: not given
# Summary of the method: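 Adult male Lewis rats (225–250 g), fasted 18 h with free access to water. Compound or vehicle given by oral gavage (1 mL). LPS (E. coli 0111:B4) given 1 mg/kg i.v. in saline 2, 4 or 6 h later. Serum taken by cardiac puncture 90 min after LPS. TNFα quantified against a recombinant rat TNF standard curve with a four-parameter fit. Two vehicle groups per experiment, three experiments.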
row,Structure (SMILES),inhibition in vivo at 5 mg/kg
1,CNC(=O)c1cccc(-n2c(C)cc(OCc3ccc(F)cc3F)c(Br)c2=O)c1,70%
2,Cc1cc(OCc2ccc(F)cc2F)c(Br)c(=O)n1-c1c(F)cccc1F,38%
3,O=c1c(Br)c(OCc2ccc(F)cc2F)cc(CO)n1-c1c(F)cccc1F,93%
4,Cc1cc(OCc2ccc(F)cc2F)c(Br)c(=O)n1-c1c(F)cc(OCCO)cc1F,44%

# System: PBMC
# Assay: Antiinflammatory activity in human PBMC assessed as inhibition of LPS-induced TNFalpha production treated 1 hr before LPS challenge measured after 18 hrs
# Assay type: functional, cell-based
# Conditions: not given
# Summary of the method: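 PBMCs isolated by Ficoll from heparinized blood of two healthy donors, in DMEM with 5% endotoxin-free FBS, 2.5 × 10⁵ cells/well. Pretreated 1 h with compound (0.0001–25 µM range), then stimulated 18 h with 22 ng/ml LPS. Final DMSO 0.25%. Secreted TNFα measured by MSD; IC50 reported.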
row,Structure (SMILES),IC50
1,CNC(=O)c1cccc(-n2c(C)cc(OCc3ccc(F)cc3F)c(Br)c2=O)c1,45 nM
2,Cc1cc(OCc2ccc(F)cc2F)c(Br)c(=O)n1-c1c(F)cccc1F,22 nM
3,O=c1c(Br)c(OCc2ccc(F)cc2F)cc(CO)n1-c1c(F)cccc1F,25 nM
4,Cc1cc(OCc2ccc(F)cc2F)c(Br)c(=O)n1-c1c(F)cc(OCCO)cc1F,61 nM

# System: not listed separately
# Assay: Metabolic stability in rat liver microsomes assessed as compound remaining at 2 uM after 45 mins by LC/MS analysis
# Assay type: ADME, Microsome
# Conditions: read-out: Stability
row,"remaining at 0.75 h, 2 µM",Structure (SMILES)
1,92%,CNC(=O)c1cccc(-n2c(C)cc(OCc3ccc(F)cc3F)c(Br)c2=O)c1
2,80%,Cc1cc(OCc2ccc(F)cc2F)c(Br)c(=O)n1-c1c(F)cccc1F
3,65%,O=c1c(Br)c(OCc2ccc(F)cc2F)cc(CO)n1-c1c(F)cccc1F
4,96%,Cc1cc(OCc2ccc(F)cc2F)c(Br)c(=O)n1-c1c(F)cc(OCCO)cc1F

# System: not listed separately
# Assay: Bioavailability in iv and po dosed Sprague-Dawley rat
# Assay type: ADME, organism-based
# Conditions: in vivo
row,bioavailability,Structure (SMILES)
1,3%,CNC(=O)c1cccc(-n2c(C)cc(OCc3ccc(F)cc3F)c(Br)c2=O)c1
2,19%,Cc1cc(OCc2ccc(F)cc2F)c(Br)c(=O)n1-c1c(F)cccc1F
3,19%,O=c1c(Br)c(OCc2ccc(F)cc2F)cc(CO)n1-c1c(F)cccc1F

# Target: Mitogen-activated protein kinase 14 (Homo sapiens, UniProt Q16539)
# Assay: Inhibition of p38alpha assessed as phosphorylation of […] after 60 mins by fluorescence assay
# Conditions: not given
# Summary of the method: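 Cascade assay in which activated p38α (6 pM final) activates unactivated MK2 (1 nM), which phosphorylates FITC-labelled Hsp27 peptide (1 nM) with […]. Inhibitor 0.2–10,000 nM. Room temperature, 60 min, EDTA quench. Phospho-peptide quantified by Caliper LabChip; IC50.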
# Sequence of Mitogen-activated protein kinase 14 (Q16539 whole entry): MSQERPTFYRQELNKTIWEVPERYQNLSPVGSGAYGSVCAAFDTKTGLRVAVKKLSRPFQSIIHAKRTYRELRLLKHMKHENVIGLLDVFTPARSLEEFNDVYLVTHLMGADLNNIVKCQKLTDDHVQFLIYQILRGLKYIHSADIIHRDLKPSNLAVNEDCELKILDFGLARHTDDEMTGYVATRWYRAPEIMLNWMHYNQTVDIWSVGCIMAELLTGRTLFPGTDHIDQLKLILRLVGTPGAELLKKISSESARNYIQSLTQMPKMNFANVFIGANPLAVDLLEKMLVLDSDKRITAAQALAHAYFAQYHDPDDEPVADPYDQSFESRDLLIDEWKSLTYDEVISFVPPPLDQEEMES
row,IC50,Structure (SMILES)
1,17 nM,CNC(=O)c1cccc(-n2c(C)cc(OCc3ccc(F)cc3F)c(Br)c2=O)c1
2,3 nM,Cc1cc(OCc2ccc(F)cc2F)c(Br)c(=O)n1-c1c(F)cccc1F
3,5 nM,O=c1c(Br)c(OCc2ccc(F)cc2F)cc(CO)n1-c1c(F)cccc1F
4,7 nM,Cc1cc(OCc2ccc(F)cc2F)c(Br)c(=O)n1-c1c(F)cc(OCCO)cc1F

# System: not listed separately
# Assay: Clearance in iv and po dosed Sprague-Dawley rat
# Assay type: ADME, organism-based
# Conditions: in vivo
row,clearance,Structure (SMILES)
1,8.1 mL/min/kg,CNC(=O)c1cccc(-n2c(C)cc(OCc3ccc(F)cc3F)c(Br)c2=O)c1
2,28.7 mL/min/kg,Cc1cc(OCc2ccc(F)cc2F)c(Br)c(=O)n1-c1c(F)cccc1F
3,4 mL/min/kg,O=c1c(Br)c(OCc2ccc(F)cc2F)cc(CO)n1-c1c(F)cccc1F

# System: not listed separately
# Assay: Metabolic stability in human liver microsomes assessed as compound remaining at 2 uM after 45 mins by LC/MS analysis
# Assay type: ADME, Microsome
# Conditions: read-out: Stability
row,"remaining at 0.75 h, 2 µM",Structure (SMILES)
1,95%,CNC(=O)c1cccc(-n2c(C)cc(OCc3ccc(F)cc3F)c(Br)c2=O)c1
2,60%,Cc1cc(OCc2ccc(F)cc2F)c(Br)c(=O)n1-c1c(F)cccc1F
3,39%,O=c1c(Br)c(OCc2ccc(F)cc2F)cc(CO)n1-c1c(F)cccc1F
4,87%,Cc1cc(OCc2ccc(F)cc2F)c(Br)c(=O)n1-c1c(F)cc(OCCO)cc1F

# System: not listed separately
# Assay: Half life in iv and po dosed Sprague-Dawley rat
# Assay type: ADME, organism-based
# Conditions: in vivo
row,half-life,Structure (SMILES)
1,3.1 h,CNC(=O)c1cccc(-n2c(C)cc(OCc3ccc(F)cc3F)c(Br)c2=O)c1
2,1.9 h,Cc1cc(OCc2ccc(F)cc2F)c(Br)c(=O)n1-c1c(F)cccc1F
3,8.9 h,O=c1c(Br)c(OCc2ccc(F)cc2F)cc(CO)n1-c1c(F)cccc1F

# System: not listed separately
# Assay: Solubility of the compound
# Assay type: physicochemical
# Conditions: not given
row,solubility,Structure (SMILES)
1,< 10 µg/mL,CNC(=O)c1cccc(-n2c(C)cc(OCc3ccc(F)cc3F)c(Br)c2=O)c1
2,< 10 µg/mL,Cc1cc(OCc2ccc(F)cc2F)c(Br)c(=O)n1-c1c(F)cccc1F
3,< 10 µg/mL,O=c1c(Br)c(OCc2ccc(F)cc2F)cc(CO)n1-c1c(F)cccc1F
